The record followed here is PubChem BioAssay.

Molecules are shown by their SMILES. Active and inactive are the calls of the source.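 Rule for the calls, unless noted: active = fluorescence slope after compound addition differing from the mean of all tested samples at 99.7% confidence, mostly higher but some lower; inactive = the rest.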

A short description of assay [1]: inhibitors of TNFa-induced NFkB p65 translocation, primary screen, imaging, HUVEC, MLSMR starter and 10KST1 sets (AID 438;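 active = inhibition above 20% together with a positive visual image hit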;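 note: compound added about 3h40 before a 20 min TNFalpha stimulation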;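 for inhibition: signal is the nuclear over cytoplasmic p65 intensity ratio per well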). As to conditions: HUVEC TNFa-induced p65 nuclear translocation; cell count: measured here: nuclei count (cytotoxicity indicator), at 2.08 µM; inhibition: at 2 µM, stronger effect = higher value, 0% TNFa-plus-vehicle, 100% no-TNFa wells.
Assay [2] can be described thus: inhibitors of mutant huntingtin aggregation, primary screen, imaging, exon1htt(103Q)mCFP cells, high-content imaging (AID 483;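 active = visual image review flags a hit and inhibition of aggregation exceeds 20%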;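 note: compound exposure lasted 3 days before fixation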;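 for nuclei count: percent of the per-plate median nuclei count of sample wells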). As to conditions: exon1htt(103Q)mCFP cell line, aggregate imaging, at 2 µM; inhibition of aggregation: stronger effect = higher value; nuclei count: measured here: cell count, toxicity.
The nature of assay [3]: inhibitors of E-selectin induction by TNFa, primary screen, imaging, HUVEC, immunofluorescence, MLSMR starter and 10KST1 sets (AID 487;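 active = visually confirmed hit in the image check and inhibition above 20%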;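 for inhibition: signal is fraction of cell area covered by stained E-selectin grains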;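 for nuclei count: 100% = median nuclei count of all wells on the same plate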). Conditions: HUVEC TNFalpha-induced E-selectin immunofluorescence imaging, at 2 µM; inhibition: stronger effect = higher value; nuclei count: measured here: cell number, toxicity.
Assay [4] addresses Voltage-gated potassium channel subunit beta-2 (Rattus norvegicus) (UniProt P62483). Put plainly: KvBeta enzyme negative modulators, primary screen, biochemical, NADPH fluorescence (AID 622;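 active = fluorescence slope higher than the sample average by over 3 SD, cut at about -0.22 in these data, passing the limit was not always enough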;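 note: slope of raw intensity against log time taken from 70 to 1610 s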). Conditions: recombinant KvBeta, 4-cyanobenzaldehyde reduction, at 10 µM, stronger effect = higher value.
For assay [5] the target is unchanged. Put plainly: KvBeta positive modulators, primary screen, biochemical, NADPH fluorescence (AID 623;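 active = NADPH fluorescence slope more negative than the mean of all samples by about 3 SD, 99.7% confidence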;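 note: fluorescence intensity change per second fitted from 20 to 320 s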). Conditions: Recombinant KvBeta, NADPH fluorescence decrease slope, 10 min; at 10 µM; stronger effect = lower value.
For assay [6], the target named is Muscarinic acetylcholine receptor M4 (Homo sapiens) (UniProt P08173). Put plainly: compounds altering M4/GIRK thallium flux, either direction, primary screen, M4 allosteric agonist project, cell-based, HEK293 M4/GIRK, BTC-AM (AID 625).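 Note: thallium influx through GIRK channels coupled to M4 in HEK293 cells with BTC-AM dye.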 As to conditions: at 10 µM, actives lie on both sides. The procedure, abridged: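 System: HEK293 cells with M4 receptor and GIRK channels | Incubation: Cells overnight at 37 °C, BTC-AM loading 1 h, reads 2 min total | Technique: Kinetic BTC-AM fluorescence sampled at 1 Hz, 10 s pre-addition baseline | Measure: Post-addition slope, 15–24 s, of baseline-normalized fluorescence | Control set: Carbachol positive, DMSO negative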

Assay [7] can be described thus: inhibitors of Sendai virus-induced IRF3 signaling, primary screen, TLR/RLR signaling modifier project, cell-based, Sendai virus stimulus, luciferase, 10K MLSCN set (AID 602276;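 active = inhibition at or above 50% at 10 µM; inactive = inhibition below 50%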;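 note: firefly luciferase from ISG56 promoter only with Renilla not read in this screen; 0% = Sendai virus plus DMSO and 100% = medium plus DMSO without virus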). Conditions: HEK293 RL24 IRF3 luciferase reporter, at 10 µM, stronger effect = higher value.
The nature of assay [8]: inhibitors of poly I:C-induced TLR3 signaling, primary screen, cell-based, poly I:C stimulus, luciferase, 10K MLSCN set (AID 602277;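 active = inhibition of the reporter signal at or above 50%; inactive = inhibition below 50%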). Conditions: HEK293-TLR3 RL24 IRF3 luciferase reporter, at 10 µM, stronger effect = higher value. (A reporter such as luciferase makes a cellular process visible.)

Chain of Voltage-gated potassium channel subunit beta-2 (Rattus norvegicus) (P62483 whole entry, looked up): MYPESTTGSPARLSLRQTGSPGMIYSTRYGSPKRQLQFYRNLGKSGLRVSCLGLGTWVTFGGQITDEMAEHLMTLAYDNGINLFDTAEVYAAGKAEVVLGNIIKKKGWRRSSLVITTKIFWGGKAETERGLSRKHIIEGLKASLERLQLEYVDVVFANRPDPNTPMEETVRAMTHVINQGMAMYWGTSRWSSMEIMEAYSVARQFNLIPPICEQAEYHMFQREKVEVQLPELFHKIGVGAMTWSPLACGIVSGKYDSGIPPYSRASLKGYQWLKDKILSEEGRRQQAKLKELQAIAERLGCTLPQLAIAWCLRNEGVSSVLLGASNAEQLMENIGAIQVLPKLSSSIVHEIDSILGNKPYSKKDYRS
Chain of Muscarinic acetylcholine receptor M4 (Homo sapiens) (P08173 whole entry, looked up): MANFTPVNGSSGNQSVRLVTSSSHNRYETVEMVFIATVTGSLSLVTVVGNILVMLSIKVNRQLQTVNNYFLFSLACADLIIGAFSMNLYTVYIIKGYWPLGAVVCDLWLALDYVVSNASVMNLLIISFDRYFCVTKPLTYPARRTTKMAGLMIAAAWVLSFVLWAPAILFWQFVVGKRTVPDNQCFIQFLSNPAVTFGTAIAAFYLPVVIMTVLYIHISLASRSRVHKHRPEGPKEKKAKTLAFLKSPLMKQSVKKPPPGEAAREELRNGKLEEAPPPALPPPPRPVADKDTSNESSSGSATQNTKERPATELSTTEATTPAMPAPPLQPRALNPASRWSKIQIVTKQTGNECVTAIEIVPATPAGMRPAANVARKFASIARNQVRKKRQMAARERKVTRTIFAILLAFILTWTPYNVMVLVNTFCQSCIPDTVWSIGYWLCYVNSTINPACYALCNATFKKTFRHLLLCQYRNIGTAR

In general, inhibition refers to the change of the read-out against control, counted positive when it falls. For `O=C(NCCc1ccccc1)C1CCN(S(=O)(=O)N2CCC3(CC2)OCCO3)CC1`, in assay [1], the cell count was 715. Further, the inhibition in assay [1] was 0.2% (inactive); in assay [3], 16.5% (inactive); in assay [7], 21.6% (inactive); in assay [8], 20.5% (inactive). In assay [2], the inhibition of aggregation was -7.7% (inactive). In addition, the nuclei count was determined as 111% in assay [2] and 104% in assay [3]. Besides, the fluorescence slope was -0.544 (inactive) in assay [4] and 0.00522 (inactive) in assay [6]. In addition, in assay [5], the NADPH fluorescence slope is -4.5e-05 (inactive).
For `N#CCCCN1C(=O)C(O)(CC(=O)c2ccc3c(c2)OCCO3)c2ccccc21` (centres undefined), in assay [1], the cell count is 698. The inhibition in assay [1] is -8.8% (inactive); in assay [3], -15.5% (inactive); in assay [7] it was 7.56% (inactive); in assay [8], 11.6% (inactive). In addition, the inhibition of aggregation in assay [2] was -16.7% (inactive). Further, the nuclei count in assay [2] came out at 100%; in assay [3], 112%. Further, the fluorescence slope in assay [4] is -0.567 (inactive); in assay [6], 0.0053 (inactive). For the same compound, the NADPH fluorescence slope in assay [5] is 1.9e-06 (inactive).
As to `CCn1c(CNc2ccc(C)cc2)nnc1SCC(=O)NCc1ccccc1`, the cell count in assay [1] is 648. The inhibition in assay [1] was 13.4% (inactive); in assay [3] it was -45% (inactive); in assay [7] it was -9.51% (inactive); in assay [8] it was -4.1% (inactive). For the same compound, the inhibition of aggregation in assay [2] is 5.4% (inactive). The nuclei count in assay [2] came to 81.4%; in assay [3] it was 115%. For the same compound, the fluorescence slope is -0.486 (inactive) in assay [4] and 0.00606 (inactive) in assay [6]. Besides, in assay [5], the NADPH fluorescence slope was 0.000173 (inactive).
Turning to `CCC(C)n1[nH]c(=O)c2c(C)cc(C)nc21` (centres undefined), in assay [1], the cell count was 405. In addition, the inhibition in assay [1] is 1.8% (inactive); in assay [3], -50.1% (inactive); in assay [7], 6.37% (inactive); in assay [8], 15.3% (inactive). For the same compound, the inhibition of aggregation in assay [2] was 2.2% (inactive). The nuclei count in assay [2] turned out to be 101%; in assay [3], 108%. Also, the fluorescence slope in assay [4] was -0.565 (inactive); in assay [6], 0.00534 (inactive). Moreover, in assay [5], the NADPH fluorescence slope was -5.9e-05 (inactive).
With `CCCn1c2ccccc2c2nnc(SCC(=O)OCC)nc21`, the cell count in assay [1] is 412. Moreover, the inhibition in assay [1] was -1.5% (inactive); in assay [3] it was 14.6% (inactive); in assay [7] it was 17.9% (inactive); in assay [8], 25% (inactive). Besides, in assay [2], the inhibition of aggregation was -3% (inactive). Besides, the nuclei count is 124% in assay [2] and 104% in assay [3]. Besides, the fluorescence slope in assay [4] is -0.536 (inactive); in assay [6], 0.00386 (inactive). The NADPH fluorescence slope in assay [5] is -7.3e-05 (inactive).
Regarding `O=C(CSc1nnc(Cn2nnc(-c3ccccc3)n2)n1-c1ccccc1)Nc1ccc(F)cc1`, in assay [1], the cell count is 626. Also, the inhibition was -9.3% (inactive) in assay [1], -114% (inactive) in assay [3], 10.9% (inactive) in assay [7] and 14.9% (inactive) in assay [8]. Further, the inhibition of aggregation in assay [2] was -10.3% (inactive). Also, the nuclei count in assay [2] was 101%; in assay [3] it was 111%. Also, the results for the fluorescence slope in assay [4] and in assay [6] were -0.573 (inactive) and 0.00351 (inactive), respectively. In assay [5], the NADPH fluorescence slope was -6e-05 (inactive).
For the compound `O=C1CC(c2ccco2)CC(O)=C1C=NCC1NCCc2ccccc21` (centres undefined), the cell count in assay [1] was found to be 330. The inhibition was -2.8% (inactive) in assay [1], -123% (inactive) in assay [3], 17.9% (inactive) in assay [7] and 27.2% (inactive) in assay [8]. Also, the inhibition of aggregation in assay [2] is 5.8% (inactive). Moreover, the nuclei count in assay [2] was 94.2%; in assay [3], 125%. Further, the figures for the fluorescence slope in assay [4] and in assay [6] were -0.511 (inactive) and 0.00572 (inactive), respectively. The NADPH fluorescence slope in assay [5] was 2.1e-05 (inactive).
In the case of `Clc1ccc(Cc2nn3c(-c4ccncc4)nnc3s2)cc1`, in assay [1], the cell count amounted to 322. The inhibition in assay [1] was -5.1% (inactive); in assay [3], -102% (inactive); in assay [7] it was -1.37% (inactive); in assay [8], -9.67% (inactive). Further, in assay [2], the inhibition of aggregation is 5.5% (inactive). Besides, the nuclei count was determined as 83.3% in assay [2] and 110% in assay [3]. In addition, the fluorescence slope was -0.523 (inactive) in assay [4] and 0.00382 (inactive) in assay [6]. Besides, in assay [5], the NADPH fluorescence slope is -0.000147 (inactive).
As to `CCOc1ccc(-n2c(C)nc3c(cnn3-c3ccc(Cl)cc3)c2=O)cc1`, the cell count in assay [1] came to 238. The inhibition in assay [1] is -9% (inactive); in assay [3], 2.1% (inactive); in assay [7] it was -2.74% (inactive); in assay [8], -8.54% (inactive). Besides, the inhibition of aggregation in assay [2] was -23.6% (inactive). In addition, the nuclei count was found to be 96.9% in assay [2] and 109% in assay [3]. Also, the fluorescence slope in assay [4] is -0.58 (inactive); in assay [6], 0.00771 (inactive). Besides, the NADPH fluorescence slope in assay [5] is -4.1e-06 (inactive).
With `CS(=O)(=O)N1CCc2cc(C(=O)N3CCCCC3)ccc21`, the cell count in assay [1] amounted to 493. Further, the inhibition in assay [1] was 6.1% (inactive); in assay [3], -8.3% (inactive); in assay [7], 17.7% (inactive); in assay [8], 18.6% (inactive). Also, the inhibition of aggregation in assay [2] is 0.6% (inactive). Besides, the nuclei count in assay [2] amounted to 100%; in assay [3], 83.3%. The fluorescence slope in assay [4] is -0.494 (inactive); in assay [6] it was 0.00629 (inactive). Further, the NADPH fluorescence slope in assay [5] was 5.6e-05 (inactive).
As to `CCCCCn1c(=O)[nH]c2cc(C(=O)NCCN3CCOCC3)ccc2c1=O`, the cell count in assay [1] worked out at 355. Further, the inhibition in assay [1] is -1% (inactive); in assay [3] it was -15.3% (inactive); in assay [7], 5.81% (inactive); in assay [8] it was 9.94% (inactive). In assay [2], the inhibition of aggregation was 18% (inactive). Besides, the results for the nuclei count in assay [2] and in assay [3] were 104% and 120%, respectively. The fluorescence slope in assay [4] was -0.323 (inactive); in assay [6], 0.00658 (inactive). Also, in assay [5], the NADPH fluorescence slope is -3.7e-05 (inactive).
On to `COc1cc(C(=O)N2CCCC(c3nc(-c4cccs4)no3)C2)cc(OC)c1OC` (centres undefined), for which the cell count in assay [1] came to 709. The inhibition was -19.4% (inactive) in assay [1], -30.6% (inactive) in assay [3], 13.5% (inactive) in assay [7] and 12.8% (inactive) in assay [8]. The inhibition of aggregation in assay [2] was 4.4% (inactive). Besides, the values for the nuclei count in assay [2] and in assay [3] were 89% and 101%, respectively. In addition, the results for the fluorescence slope in assay [4] and in assay [6] were -0.508 (inactive) and 0.00584 (inactive), respectively. In addition, the NADPH fluorescence slope in assay [5] is -0.000226 (inactive).
For `O=C(CN1C(=O)NC2(CCCCCC2)C1=O)N1CCC(Cc2ccccc2)CC1`, the cell count in assay [1] was determined as 444. In addition, the inhibition in assay [1] was 2.9% (inactive); in assay [3] it was -38.1% (inactive); in assay [7], 0.617% (inactive); in assay [8], 15.9% (inactive). Besides, the inhibition of aggregation in assay [2] is -3.9% (inactive). For the same compound, the nuclei count in assay [2] amounted to 99.8%; in assay [3] it was 104%. In addition, the fluorescence slope in assay [4] was -0.366 (inactive); in assay [6] it was 0.00581 (inactive). In assay [5], the NADPH fluorescence slope was 2.2e-05 (inactive).
On to `CCOC(=O)CN1C2=NCCN2c2ccccc21`, for which the cell count in assay [1] is 428. The inhibition in assay [1] is 3.8% (inactive); in assay [3], -107% (inactive); in assay [7] it was 13.8% (inactive); in assay [8], 18.8% (inactive). Further, the inhibition of aggregation in assay [2] was -1.1% (inactive). In addition, the nuclei count in assay [2] was determined as 76.3%; in assay [3] it was 125%. Further, the values for the fluorescence slope in assay [4] and in assay [6] were -0.605 (inactive) and 0.00469 (inactive), respectively. Also, the NADPH fluorescence slope in assay [5] is -8.6e-06 (inactive).
